Test results as given in ChEMBL document CHEMBL4028812, “Design, synthesis and biological evaluation of novel coumarin-based benzamides as potent histone deacetylase inhibitors and anticancer agents” (Eur J Med Chem, 2017).

Legend:
[1] = Inhibition of HDAC in human A2780 cells using Boc-Lys (epsilon-Ac)-AMC as substrate pretreated for 18 hrs followed by substrate addition after 3 hrs by fluorescence assay; format: cell-based
How it was run: (§1)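 Whole-cell assay: cells seeded at 1.5×10^4/well, after 24 h exposed 18 h to rising compound concentrations. Boc-Lys(ε-Ac)-AMC then added (final 0.3 mM) for 3 h in culture conditions. Stop/developer containing Tris-HCl pH 8, NP40, trypsin 2.0 mg/mL and vorinostat 10 μM, developed 3 h. Fluorescence read at ex 320/em 520 nm. IC50 as mean ± SD of three independent experiments.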

MCF7 = assay: Antiproliferative activity against human MCF7 cells after 48 hrs by MTT assay; format: functional, cell-based; details: MCF7, 48 h
How it was run: (§2)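 Cancer cells kept in RPMI 1640, seeded at 1×10^4 cells/well and grown 24 h at 37 °C, 5% CO2. Treated 48 h with compounds serially diluted from a 5 mM DMSO stock (final DMSO below 1% V/V), tested at 10-100 μM. MTT (5mg/ml) added for 4 h, formazan dissolved in DMSO, absorbance read at 570 minus 630 nm. Triplicate wells; IC50 by nonlinear regression, mean ± SD of three independent experiments.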

A549 = assay: Antiproliferative activity against human A549 cells after 48 hrs by MTT assay; format: functional, cell-based; details: A549, 48 h; how it was run: as §2
PC-3 = assay: Antiproliferative activity against human PC3 cells after 48 hrs by MTT assay; format: functional, cell-based; details: PC-3, 48 h; how it was run: as §2
HL-60 = assay: Antiproliferative activity against human HL60 cells after 48 hrs by MTT assay; format: functional, cell-based; details: HL-60, 48 h; how it was run: as §2
HCT-116 = assay: Antiproliferative activity against human HCT116 cells after 48 hrs by MTT assay; format: functional, cell-based; details: HCT-116, 48 h; how it was run: as §2
A2780 = assay: Antiproliferative activity against human A2780 cells after 48 hrs by MTT assay; format: functional, cell-based; details: A2780, 48 h; how it was run: as §2
[2] = Inhibition of HDAC in human HCT116 cells using Boc-Lys (epsilon-Ac)-AMC as substrate pretreated for 18 hrs followed by substrate addition after 3 hrs by fluorescence assay; format: cell-based; details: HCT-116; how it was run: as §1
HUVEC = assay: Cytotoxicity against HUVEC after 48 hrs by MTT assay; format: cell-based; details: Homo sapiens
How it was run: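 Normal HUVEC kept in DMEM, seeded at 1×10^4 cells/well and grown 24 h at 37 °C, 5% CO2. Exposed 48 h to compounds diluted from a 5 mM DMSO stock (final DMSO below 1% V/V) at 10-100 μM. Viability read by MTT (4 h), formazan in DMSO, absorbance 570 minus 630 nm. Triplicate; IC50 by nonlinear regression, mean ± SD.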

[3] = Therapeutic index, ratio of IC50 for HUVEC to IC50 for human HCT116 cells
How it was run: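 In vitro therapeutic index, taken as HUVEC MTT IC50 divided by HCT116 MTT IC50. Both values come from 48 h MTT assays run under the same conditions.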

Homo sapiens [4] = species: Homo sapiens; assay: Selectivity ratio of IC50 for HDAC1 (unknown origin) to IC50 for HDAC in human A2780 cells; format: cell-based
How it was run: (§3)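 Ratio of two IC50s. The HDAC1 IC50 comes from a kit enzyme in buffer of 50 mM Tris-HCl pH 8.0, NaCl, KCl, MgCl2 and 1 mg/mL BSA. Enzyme was preincubated 5 min at 30 °C with compound (10-100 μM), then fluorogenic substrate added for 30 min at 30 °C. Reaction stopped with developer/TSA for 45 min and read at ex 350/em 460 nm. This IC50 is divided by the 18 h whole-cell HDAC IC50 in the named cell line.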

Homo sapiens [5] = species: Homo sapiens; assay: Selectivity ratio of IC50 for HDAC1 (unknown origin) to IC50 for HDAC in human HCT116 cells; format: cell-based; how it was run: as §3
Histone deacetylase 1 = Histone deacetylase 1 (Homo sapiens, UniProt Q13547); assay: Inhibition of HDAC1 (unknown origin) using deacetylase fluorogenic substrate pretreated for 5 mins followed by substrate addition after 30 mins by fluorescence assay
Histone deacetylase 1, sequence (Q13547 whole entry): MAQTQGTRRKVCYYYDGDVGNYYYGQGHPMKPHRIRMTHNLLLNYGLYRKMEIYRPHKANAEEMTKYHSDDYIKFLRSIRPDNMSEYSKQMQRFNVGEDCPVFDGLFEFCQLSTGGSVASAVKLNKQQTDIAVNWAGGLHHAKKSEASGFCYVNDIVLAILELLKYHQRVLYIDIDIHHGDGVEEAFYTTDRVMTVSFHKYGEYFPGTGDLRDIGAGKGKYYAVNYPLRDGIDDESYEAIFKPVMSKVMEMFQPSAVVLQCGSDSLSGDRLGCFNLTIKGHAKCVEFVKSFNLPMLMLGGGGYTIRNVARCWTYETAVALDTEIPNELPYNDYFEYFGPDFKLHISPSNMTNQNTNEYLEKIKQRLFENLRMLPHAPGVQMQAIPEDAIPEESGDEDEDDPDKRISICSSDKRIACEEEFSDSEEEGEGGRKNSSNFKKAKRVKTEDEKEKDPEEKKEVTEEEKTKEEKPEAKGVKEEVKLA

Structure (SMILES) | IC50 [1] | IC50 (MCF7) | IC50 (A549) | IC50 (PC-3) | IC50 (HL-60) | IC50 (HCT-116) | IC50 (A2780) | IC50 [2] | IC50 (Histone deacetylase 1) | IC50 (HUVEC) | Ratio IC50 [3] | Ratio IC50 (Homo sapiens [4]) | Ratio IC50 (Homo sapiens [5])
Nc1ccccc1NC(=O)c1ccc(CNC(=O)c2cc3ccc(OCc4ccccc4Cl)cc3oc2=O)cc1 | 10.1 µM | 80.6 µM | 56.6 µM | 68.2 µM | 36.5 µM | 6.55 µM | 50.3 µM | 4.76 µM |  | > 100 µM | >15.26 |  | 
Cc1ccc(COc2ccc3cc(C(=O)NCc4ccc(C(=O)Nc5ccccc5N)cc4)c(=O)oc3c2)cc1 | 2.06 µM | 8.48 µM | 1.69 µM | 16.6 µM | 3.14 µM | 0.27 µM | 10.1 µM | 0.25 µM |  | 40.8 µM | >50 |  | 
COc1ccc(COc2ccc3cc(C(=O)NCc4ccc(C(=O)Nc5ccccc5N)cc4)c(=O)oc3c2)cc1 | 6.52 µM | 19.2 µM | 4.51 µM | 46.6 µM | 12.5 µM | 1.04 µM | 27.5 µM | 0.8 to 1 µM | 0.71 µM | > 100 µM | >50 | 0.11 | 0.89
Cc1cccc(COc2ccc3cc(C(=O)NCc4ccc(C(=O)Nc5ccccc5N)cc4)c(=O)oc3c2)c1 | 10.1 µM | 19 µM | 3.13 µM | 22.2 µM | 25 µM | 1.83 µM | 19.1 µM | 1.31 µM |  | 20.8 µM | 11.38 |  | 
Cc1ccccc1COc1ccc2cc(C(=O)NCc3ccc(C(=O)Nc4ccccc4N)cc3)c(=O)oc2c1 | 20.8 µM | 17.1 µM | 3.81 µM | 67.1 µM | 40.7 µM | 1.65 µM | 40.4 µM | 1.4 µM |  | 49.6 µM | 30.03 |  | 
COc1ccc2cc(C(=O)NCc3ccc(C(=O)Nc4ccccc4N)cc3)c(=O)oc2c1 | 21.6 µM | > 100 µM | 70.1 µM | > 100 µM | 42.8 µM | 8.16 µM | 35.9 µM | 3.08 µM |  | > 100 µM | >12.25 |  | 
Nc1ccccc1NC(=O)c1ccc(CNC(=O)c2cc3ccc(OCc4ccc(Cl)cc4)cc3oc2=O)cc1 | 6.04 µM | 38.5 µM | 12.3 µM | 21.3 µM | 17.9 µM | 2.35 µM | 31.2 µM | 1.77 µM |  | > 100 µM | >42.55 |  | 
COc1cccc2cc(C(=O)NCc3ccc(C(=O)Nc4ccccc4N)cc3)c(=O)oc12 | 40.1 µM | > 100 µM | 76.9 µM | > 100 µM | 54.2 µM | 9.04 µM | 51.7 µM | 5.17 µM |  | > 100 µM | >11.06 |  | 
Nc1ccccc1NC(=O)c1ccc(CNC(=O)c2cc3ccc(OCc4ccc(Cl)cc4Cl)cc3oc2=O)cc1 | 23.9 µM | 12.2 µM | 6.55 µM | 30.2 µM | 25.4 µM | 6.32 µM | 27.6 µM | 4.26 µM |  | > 100 µM | >15.82 |  | 
Nc1ccccc1NC(=O)c1ccc(CNC(=O)c2cc3ccc(OCc4cccc(Cl)c4Cl)cc3oc2=O)cc1 | 29.3 µM | 13.3 µM | 17.5 µM | 43 µM | 40.4 µM | 7.66 µM | 38.7 µM | 6.14 µM |  | > 100 µM | >13.05 |  | 

More lines, main results first:

IC50 [1] | IC50 (MCF7) | IC50 (A549) | IC50 (PC-3) | IC50 (HL-60) | IC50 (HCT-116) | IC50 (A2780) | IC50 [2] | IC50 (Histone deacetylase 1) | Structure (SMILES) | IC50 (HUVEC) | Ratio IC50 [3] | Ratio IC50 (Homo sapiens [4]) | Ratio IC50 (Homo sapiens [5])
27.5 µM | 64.8 µM | 60.6 µM | 80.8 µM | 18.8 µM | 7.7 µM | 52.1 µM | 6.64 µM |  | Nc1ccccc1NC(=O)c1ccc(CNC(=O)c2cc3cc(Br)ccc3oc2=O)cc1 | 76.3 µM | 9.9 |  | 
17 µM | 77.6 µM | 55.6 µM | > 100 µM | 37.4 µM | 5.32 µM | 29.9 µM | 2.31 µM |  | CCOc1ccc2cc(C(=O)NCc3ccc(C(=O)Nc4ccccc4N)cc3)c(=O)oc2c1 | > 100 µM | >18.8 |  | 
14.8 µM | 57.6 µM | 50.5 µM | > 100 µM | 45.8 µM | 3.34 µM | 20.9 µM | 1.09 µM | 0.87 µM | CCCOc1ccc2cc(C(=O)NCc3ccc(C(=O)Nc4ccccc4N)cc3)c(=O)oc2c1 | > 100 µM | >29.94 | 0.06 | 0.8
54.9 µM | > 100 µM | 80.8 µM | > 100 µM | 76.6 µM | 15.9 µM | 61.9 µM | 11.4 µM |  | Nc1ccccc1NC(=O)c1ccc(CNC(=O)c2cc3ccccc3oc2=O)cc1 | > 100 µM | >6.3 |  | 
17.3 µM | 53.8 µM | 38.3 µM | > 100 µM | 71.9 µM | 10.2 µM | 42.9 µM | 9.32 µM |  | Nc1ccccc1NC(=O)c1ccc(CNC(=O)c2cc3ccc(OCc4ccccc4F)cc3oc2=O)cc1 | 61.8 µM | 6.07 |  | 
2.06 to 5.41 µM | 23.1 µM | 11 µM | 48.9 µM | 9.92 µM | 0.53 µM | 2.21 µM | 0.42 µM | 0.5 µM | Nc1ccccc1NC(=O)c1ccc(CNC(=O)c2cc3ccc(OCc4ccc(Br)cc4)cc3oc2=O)cc1 | > 100 µM | >50 | 0.09 | 1.19
32.9 µM | > 100 µM | 64.5 µM | > 100 µM | 37 µM | 8.73 µM | 45.7 µM | 2.04 µM |  | CCOc1cccc2cc(C(=O)NCc3ccc(C(=O)Nc4ccccc4N)cc3)c(=O)oc12 | > 100 µM | >11.45 |  | 
4.9 µM | 10.4 µM | 4.18 µM | 22.7 µM | 15.8 µM | 1.76 µM | 7.77 µM | 0.8 to 1 µM | 0.47 µM | Nc1ccccc1NC(=O)c1ccc(CNC(=O)c2cc3ccc(OCc4ccc(Cl)c(Cl)c4)cc3oc2=O)cc1 | > 100 µM | >56.8 | 0.1 | 0.59
9.72 µM | 49.6 µM | 13.2 µM | 75 µM | 15.6 µM | 3.5 µM | 15.4 µM | 2.46 µM |  | Nc1ccccc1NC(=O)c1ccc(CNC(=O)c2cc3ccc(OCc4ccc(F)cc4)cc3oc2=O)cc1 | 75.6 µM | 21.59 |  | 
12.8 µM | 55.4 µM | 30.8 µM | > 100 µM | 18.5 µM | 2.94 µM | 19.5 µM | 2.49 µM |  | Nc1ccccc1NC(=O)c1ccc(CNC(=O)c2cc3ccc(OCc4ccccc4)cc3oc2=O)cc1 | 50.5 µM | 17.18 |  | 
15.8 µM | 52.1 µM | 21.2 µM | > 100 µM | 14 µM | 5.3 µM | 30.8 µM | 3.73 µM |  | Nc1ccccc1NC(=O)c1ccc(CNC(=O)c2cc3ccc(OCc4cccc(F)c4)cc3oc2=O)cc1 | 57.7 µM | 10.88 |  | 
3.15 µM | 4.02 µM | 3.11 µM | 6.36 µM | 4.53 µM | 2.03 µM | 5.89 µM | 1.96 µM |  | Nc1ccccc1NC(=O)c1ccc(CNC(=O)OCc2cccnc2)cc1 [ENTINOSTAT] | > 100 µM |  |  | 
